Structures can show the parent of a compound that is named as a salt.
Key:
Mus musculus [1] = assay: Increase of exploratory behavior of mice by administering compound perorally; format: functional
Method in brief: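 Male Swiss mice (18-20 g) were dosed orally in 0.5% carboxymethylcellulose and placed singly in photobeam boxes with two crossed beams. Beam breaks were counted over the first 5 min. ED50 is the dose raising counts by 50% over vehicle controls, fitted by least squares from four groups of 10 mice on doses spaced by ratio 2.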

Mus musculus [2] = assay: Toxicity administered perorally was measured in mice; format: organism-based; details: in vivo, po
Method in brief: (§1)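 Male Swiss mice (18-20 g) were given compound orally in 0.5% carboxymethylcellulose, in groups of four at 200, 400, 800 and 1600 mg/kg. LD50 was taken from mortality; vehicle controls were included.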

[3] = Ratio of LD50/ED50; format: ADME
Cavia porcellus [4] = species: Cavia porcellus; assay: In vitro anticholinergic activity was determined by acetylcholine induced contraction of guinea pig ileum; format: functional; details: read-out: pA2 (converted)
Method in brief: (§2)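 Terminal ileum strips from guinea pigs (250-300 g) killed by a blow to the neck were hung in Tyrode solution at 32 °C, gassed with 95% O2/5% CO2.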

Cavia porcellus [5] = species: Cavia porcellus; assay: In vitro antihistaminic activity was determined by histamine induced contraction of guinea pig ileum; format: functional; details: for Kb: Cavia porcellus, Ileum, read-out: pA2 (converted); method in brief: as §2
Canis familiaris [6] = assay: Sympathomimetic action was evaluated from the increase of the cardiac rhythm after intravenous injection in dog; format: functional, Canis lupus familiaris
Method in brief: (§3)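 Mongrel dogs of both sexes were given compound intravenously in 0.5% carboxymethylcellulose. Hypertension and tachycardia were recorded. Values are doses in μmol/kg.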

Canis familiaris [7] = assay: Sympathomimetic action was evaluated from the increase of the femoral arterial blood pressure after intravenous injection in dog; format: functional, Canis lupus familiaris; method in brief: as §3
[8] = Group toxicity is the ratio of the LD50 values of isolated mice to that of grouped mice; format: organism-based; details: mouse, in vivo; read-out: Group toxicity
Method in brief: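 Male Swiss mice (18-20 g) were dosed orally in 0.5% carboxymethylcellulose. Groups of 10 were then either crowded in small boxes (8.5 × 18 × 8.5 cm, four air holes) or kept isolated under usual housing, and mortality was read at 6 h. Ratio = LD50 isolated / LD50 grouped, from six doses spaced by ratio 2, computed by Kärber's method.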

Rattus norvegicus [9] = species: Rattus norvegicus; assay: Anorexic activity was measured as the dose required to lower by 50% the consumption of control group in rat; format: functional
Method in brief: (§4)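 Male Wistar rats (100-120 g) given chocolate milk to drink for 6 h once a week over 6 weeks. In the last 4 weeks, compounds in 0.5% aqueous carboxymethylcellulose were given orally before each session in a Latin square design. ED50 is the dose cutting consumption by 50% vs vehicle controls, fitted by least squares from three groups (24 rats) on doses spaced by ratio 2.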

Mus musculus [10] = assay: Narcosis antagonism was measured as the dose required to lower by 50% the duration of narcosis in mice after peroral administration; format: functional; details: po
Canis familiaris [11] = assay: Sympathomimetic action was evaluated from the increase of the femoral arterial blood pressure and of the cardiac uM/kg changes were < 10%; format: functional, Canis lupus familiaris; method in brief: as §3
Rattus norvegicus [12] = species: Rattus norvegicus; assay: Anorexic activity was measured as the dose required to lower by 50% the consumption of control group in rat; No activity at this dose; format: functional; method in brief: as §4
Canis familiaris [13] = assay: Sympathomimetic action was evaluated from the increase of the femoral arterial blood pressure and of the cardiac uM/kg changes were <10%; format: functional, Canis lupus familiaris; method in brief: as §3
Mus musculus [14] = assay: Toxicity was measured as Lethal Dose 50 by administering to mice perorally; format: organism-based; details: in vivo, po; method in brief: as §1

| Structure (SMILES) | ED50 (Mus musculus [1]) [mmol/kg] | LD50 (Mus musculus [2]) [mmol/kg] | selectivity ratio [3] | other results |
| --- | --- | --- | --- | --- |
| O=C(CN1CCN(CCOC(c2ccccc2)c2ccccc2)CC1)N1CCOCC1.O=C(O)/C=C\C(=O)O.O=C(O)/C=C\C(=O)O.O=C(O)/C=C\C(=O)O | 0.15 | 1.2 | 8 | – |
| Cl.N#CCCN1CCN(CCOC(c2ccccc2)c2ccccc2)CC1 | 0.1 | 0.7 | 7 | – |
| CCCC(OCCN1CCN(CCC(=O)O)CC1)c1ccccc1.O=C(O)/C=C\C(=O)O.O=C(O)/C=C\C(=O)O (configuration not stated) | 0.1 | > 2.8 | > 28 | Kb (Cavia porcellus [4]): 1.95 µM; Kb (Cavia porcellus [5]): 3.55 µM |
| COc1ccc(CN(CCN(C)C)c2ccccn2)cc1 [PYRILAMINE MALEATE] | – | – | – | Kb (Cavia porcellus [4]): 3.98 µM; Kb (Cavia porcellus [5]): 0.000417 µM |
| Cl.O=C(O)CCCN1CCN(CCOC(c2ccccc2)c2ccccc2)CC1 | 0.17 | 3.4 | – | – |
| O=C(CN1CCN(CCOC(c2ccccc2)c2ccccc2)CC1)N1CCN(Cc2ccc3c(c2)OCO3)CC1.O=C(O)/C=C\C(=O)O.O=C(O)/C=C\C(=O)O | – | 0.7 | 23 | – |
| CC(N)Cc1ccccc1.O=S(=O)(O)O (racemic) [AMPHETAMINE SULFATE] | – | – | – | Increase (Canis familiaris [6]): 30%; Increase (Canis familiaris [7]): 50%; Kb (Cavia porcellus [4]): > 1000 µM; Kb (Cavia porcellus [5]): 13.5 µM; selectivity ratio [8]: 5.3; ED50 (Rattus norvegicus [9]): 13 µmol/kg; ED50 (Mus musculus [10]): 20 µmol/kg |
| COc1cc(C(OCCN2CCN(CCC(=O)O)CC2)c2ccccc2)cc(OC)c1OC.O=C(O)/C=C\C(=O)O.O=C(O)/C=C\C(=O)O (configuration not stated) | 0.5 | 2.3 | – | – |
| CCOC(=O)CCN1CCN(CCOC(c2ccc(F)cc2)c2ccc(F)cc2)CC1.Cl | 0.06 | 1.2 | 20 | Activity (Canis familiaris [11]): 0; Kb (Cavia porcellus [4]): 0.309 µM; Kb (Cavia porcellus [5]): 0.00724 µM; selectivity ratio [8]: 0.4; ED50 (Mus musculus [10]): ~200 µmol/kg |
| O=C(O)/C=C\C(=O)O.O=C(O)/C=C\C(=O)O.O=C(O)CN1CCN(CCOC(c2ccccc2)c2ccc(F)cc2)CC1 (configuration not stated) | 0.1 | 2.8 | 28 | – |
| COc1ccccc1C(OCCN1CCN(CCC(=O)O)CC1)c1ccccc1.O=C(O)/C=C\C(=O)O.O=C(O)/C=C\C(=O)O (configuration not stated) | 0.5 | 2.2 | – | – |
| O=C(O)/C=C\C(=O)O.O=C(O)/C=C\C(=O)O.O=C(O)CCN1CCN(CCOC(c2ccccc2)c2ccc(Cl)cc2)CC1 (configuration not stated) | 0.05 | 1.6 | 32 | – |
| Cl.NC(=O)CCN1CCN(CCOC(c2ccccc2)c2ccccc2)CC1 | 0.17 | 2.1 | 12 | – |
| O=C(O)/C=C\C(=O)O.O=C(O)/C=C\C(=O)O.O=C(O)CCN1CCN(CCOC(c2ccccc2)c2ccc(F)cc2)CC1 (configuration not stated) | 0.04 | 1.3 | 37 | Activity (Canis familiaris [11]): 0; Kb (Cavia porcellus [4]): 7.24 µM; Kb (Cavia porcellus [5]): 0.224 µM; selectivity ratio [8]: 1.7; ED50 (Rattus norvegicus [12]): > 60 µmol/kg; ED50 (Mus musculus [10]): > 650 µmol/kg |
| CCOC(=O)CCN1CCN(CCOC(c2ccccc2)c2ccccc2Cl)CC1.Cl (configuration not stated) | 0.5 | 3.2 | – | pA2 (Cavia porcellus [5]): 7.25 |
| O=C(O)/C=C\C(=O)O.O=C(O)/C=C\C(=O)O.O=C(O)CCCCN1CCN(CCOC(c2ccccc2)c2ccc(F)cc2)CC1 (configuration not stated) | 0.05 | 2.2 | 40 | – |
| Cc1ccc(C(OCCN2CCN(CCC(=O)O)CC2)c2ccccc2)cc1.O=C(O)/C=C\C(=O)O.O=C(O)/C=C\C(=O)O (configuration not stated) | 0.16 | 2.3 | 14 | – |
| CCOC(=O)CCN1CCN(CCCOC(c2ccccc2)c2ccccc2)CC1.Cl | 0.1 | 1.8 | 18 | – |
| O=C([O-])CCN1CCN(CCOC(c2ccccc2)c2ccccc2)CC1.[Na+] | 0.21 | 3.6 | 17 | Activity (Canis familiaris [13]): 0; Kb (Cavia porcellus [4]): 115 µM; Kb (Cavia porcellus [5]): 0.759 µM; selectivity ratio [8]: 0.6; ED50 (Mus musculus [10]): > 500 µmol/kg |
| O=C(O)CCN1CCN(CCOCc2ccccc2)CC1 | 0.5 | > 5.5 | – | – |
| O=C(O)/C=C\C(=O)O.O=C(O)/C=C\C(=O)O.O=C(O)CCCN1CCN(CCOC(c2ccccc2)c2ccc(F)cc2)CC1 (configuration not stated) | 0.06 | 1.9 | 34 | – |
| CCOC(=O)CCN1CCN(CCOC(c2ccccc2)c2ccc([N+](=O)[O-])cc2)CC1.Cl (configuration not stated) | 0.5 | – | – | LD50 (Mus musculus [14]): 3 M/kg |
| O=C(O)/C=C\C(=O)O.O=C(O)/C=C\C(=O)O.O=C(O)CCN1CCN(CCOC(c2ccc(F)cc2)c2ccc(F)cc2)CC1 | 0.05 | 1.1 | 23 | – |
| O=C(O)/C=C\C(=O)O.O=C(O)/C=C\C(=O)O.O=C(O)CCN1CCN(CCOC(c2ccccc2)c2cccc(C(F)(F)F)c2)CC1 (configuration not stated) | 0.3 | 1.8 | 6 | – |
| O=C(O)/C=C\C(=O)O.O=C(O)/C=C\C(=O)O.O=C(O)CCN1CCN(CCOC2c3ccccc3-c3ccccc32)CC1 | 0.23 | 2.3 | 10 | – |
| O=C([O-])CN1CCN(CCOC(c2ccccc2)c2ccccc2)CC1.[Na+] | 0.5 | 4.3 | – | – |
